Source: PubChem
Autophagy HCS = alters autophagy in cells; MEF GFP-LC3 puncta imaging; test concentration mostly 10 µM; calls only at 10 µM (by protocol); actives 0.98% (n = 190,000); AID 463193;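 active = percentage of spot-positive cells more than 3 SD above its plate mean, without a fluorescence outlier flag or 80% toxicity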;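 note: spot-positive cell cutoff set from DMSO-treated cells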
Cl transport mod = modulates chloride dependent transport by human KCC2. B-score of Tl+ flux slope (higher = more flux/activation; lower = inhibition) at 10 µM. actives 2.2% (n = 190,000). KCC2 cells, thallium flux FluoZin-2 fluorescence. Q9H2X9. AID 1456;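 active = thallium flux slope and its plate-corrected score both differing from the plate sample mean at a set confidence after two filtering rounds, in either direction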;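 note: slope of fluorescence scaled to starting intensity during 10 to 20 s after thallium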
Dynein transport = dynein cargo transport inhibition. AID 1381. z-score, hits read low. actives 0.47% (n = 220,000). 3617.4 mouse cells, GR-EGFP nuclear translocation imaging; test concentration mostly 20 µM; stimulated with dexamethasone, 1 µM; active compounds read low;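 active = plate z-score of nuclear minus cytoplasmic receptor signal below a set negative limit, without overly bright fluorescence or cell loss, cut at about -3.5 in these data, passing the limit was not always enough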;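 note: z-score of nuclear minus cytoplasmic ring GR-EGFP intensity difference per well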
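Also added: dexamethasone, 1.0 µM final. Medium: tet-free, stripped-serum medium. Detection: fixed, Hoechst-stained cells imaged at 10x for EGFP. Read-out: nuclear-to-cytoplasmic GR-EGFP distribution per well. Times: induction 48 h, compound 1 h, agonist 30 min.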
ROMK primary = human ROMK K+ channel modulation, primary screen; Tet-inducible ROMK, thallium flux fluorescence; actives lie on both sides; B-score at 10 µM; actives 2% (n = 130,000); AID 1918;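 active = signal ratio slope over the read window, or its plate-corrected B-score, at least 3 SD from the plate mean, either direction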;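 note: B-score of the F/F0 ratio slope over 7 to 12 s after thallium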
Redox H2O2 prof = compounds producing H2O2 with reducing agent – biochemical, NIH compound library profiling, artefact control for MLSCN library redox annotation, primary screen; DTT-dependent redox cycling H2O2, phenol red/HRP absorbance; 100% = 100 µM peroxide control, 0% = buffer; activation, % at 10 µM; actives 0.03% (n = 200,000); AID 878;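 active = activation of at least 50% relative to the plate's high and low controls in the primary single-dose screen; inactive = activation below 50%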;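 note: compound incubated with DTT at 0.8 mM final as the reducing agent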
* marks the source's active call; other numbers are inactive results. Only some compounds are listed: those with a hit (about 4.1% of all), similar ones and a draw of the others.

What do the screens show for `CC1Cc2ccccc2N1C(=S)NC(=O)c1ccc(Cl)cc1Cl` (stereo unspecified)?
Autophagy HCS: inactive; Cl transport mod: 51*; Dynein transport: -0.29; ROMK primary: 7.8*; Redox H2O2 prof: 0

Results for O=C(CN1C(=O)C2C3CC(C(Br)C3Br)C2C1=O)Nc1ccc(C(=O)O)cc1 (stereo unspecified) ?
Cl transport mod: 0.04; Dynein transport: -1.1

How did CCOCCCNCC(=O)Nc1ccc(S(=O)(=O)NC(C)CC)cc1 (stereo unspecified) do in these assays?
Autophagy HCS: inactive; Cl transport mod: -1.5; Dynein transport: 0.59; ROMK primary: 0.4; Redox H2O2 prof: -1

How did S=c1[nH]nc(-c2ccccc2)o1 do in these assays?
Autophagy HCS: inactive; Cl transport mod: -0.26; Dynein transport: -0.39; Redox H2O2 prof: -4

What do the screens show for `O=[N+]([O-])c1ccc(N/N=C/c2cccc(O)c2O)c(S(=O)(=O)N2CCOCC2)c1`?
Autophagy HCS: active; Cl transport mod: 0.65; Dynein transport: -0.21; ROMK primary: -0.067; Redox H2O2 prof: 1

Results for CC[n+]1c(/C=C/N(C)c2ccccc2)oc2ccc(Cl)cc21 ?
Autophagy HCS: inactive; Cl transport mod: 0.99; Dynein transport: 1.4; Redox H2O2 prof: 0

What do the screens show for `O=C(/C=C/c1ccccc1)c1cc(Br)ccc(=O)c1O`?
Autophagy HCS: inactive; Cl transport mod: 16*; Dynein transport: -1.3; ROMK primary: -1; Redox H2O2 prof: 0

What do the screens show for `COc1ccc(/C=N\NC(=S)SCN2C(=O)C3CCC(C)(C2=O)C3(C)C)cc1` (stereo unspecified)?
Autophagy HCS: inactive; Cl transport mod: 14*; Dynein transport: 1.7; Redox H2O2 prof: 3

Results for CC(=O)NCCn1c(SCC(=O)NCc2ccco2)nc2ccccc2c1=O ?
Autophagy HCS: inactive; Cl transport mod: 2.8; Dynein transport: -1.8; Redox H2O2 prof: 1

Results for CCOC(=O)/C(=C\c1ccc([N+](=O)[O-])o1)NC(=O)c1ccccc1 ?
Autophagy HCS: active; Dynein transport: 3; ROMK primary: -0.025; Redox H2O2 prof: 0

How did CC(C)C(c1nnnn1CC1CCCO1)N1CCN(Cc2ccc3c(c2)OCO3)CC1 (stereo unspecified) do in these assays?
Autophagy HCS: inactive; Cl transport mod: 0.57; Dynein transport: 1.4; ROMK primary: -1.4; Redox H2O2 prof: 3

What do the screens show for `O=C(C(=C1NCCN1)n1cncn1)c1ccccc1`?
Autophagy HCS: active; Cl transport mod: 0.73; Dynein transport: -0.56; ROMK primary: 0.12; Redox H2O2 prof: -1

What do the screens show for `Cc1ccsc1/C=N/NC(=O)c1sccc1C`?
Autophagy HCS: inactive; Cl transport mod: 5.7*; Dynein transport: 0.7; Redox H2O2 prof: -4

Results for COc1cc(CC(=O)OCC(=O)c2ccc3c(c2)OCCO3)cc(OC)c1OC ?
Autophagy HCS: active; Cl transport mod: -1.5; Dynein transport: 0.46; ROMK primary: 0.58; Redox H2O2 prof: 0

Results for Cc1ccc(C(=O)CC2(O)C(=O)N(C)c3ccccc32)o1 (stereo unspecified) ?
Autophagy HCS: active; Dynein transport: 0.28; Redox H2O2 prof: -2

Results for COc1ccc(/C=C/S(=O)(=O)NCc2ccccc2)cc1OC ?
Autophagy HCS: inactive; Cl transport mod: -0.014; Dynein transport: 0.17; ROMK primary: 0.85; Redox H2O2 prof: -1

How did CCOC(=O)c1c(C)c(C)n(Cc2cccc(OC)c2OC)c1C do in these assays?
Autophagy HCS: inactive; Cl transport mod: -1.2; Dynein transport: -0.49; ROMK primary: 1; Redox H2O2 prof: 0

Results for CCOc1ccccc1-n1nnnc1SCC(=O)NCc1ccco1 ?
Autophagy HCS: inactive; Cl transport mod: -1.6; Dynein transport: 0.76; ROMK primary: -0.35; Redox H2O2 prof: -1

Results for N#CC1=C(SCC(=O)Nc2ccccc2)NC(=O)CC1c1ccco1 (stereo unspecified) ?
Autophagy HCS: active; Cl transport mod: 0.59; Dynein transport: 1.2; ROMK primary: 0.49; Redox H2O2 prof: -2

What do the screens show for `Cn1c(=O)oc2cc(S(=O)(=O)N3CCC(C(=O)NCc4ccc(F)cc4)CC3)ccc21`?
Autophagy HCS: active; Dynein transport: -0.76; Redox H2O2 prof: -3

What do the screens show for `O=C(Nc1nnc(SCC(=O)N2CCOCC2)s1)c1ccccc1`?
Autophagy HCS: inactive; Cl transport mod: 0.24; Dynein transport: -0.65; ROMK primary: 0.12; Redox H2O2 prof: 0

How did CCOc1ccc(C(=O)Nc2ccc(NC(=O)c3ccco3)c(Cl)c2)cc1Cl do in these assays?
Autophagy HCS: active; Dynein transport: -0.14; ROMK primary: -0.35; Redox H2O2 prof: 0

How did O=C(Nc1ccccc1Cl)c1ccc(-n2cccn2)c([N+](=O)[O-])c1 do in these assays?
Autophagy HCS: inactive; Cl transport mod: -0.49; Dynein transport: -1.2; ROMK primary: 0.33; Redox H2O2 prof: 0

How did O=C(NCC1CCCN(Cc2cccc(OCCO)c2)C1)c1ccc(F)cc1 (stereo unspecified) do in these assays?
Autophagy HCS: inactive; Dynein transport: 0.51; ROMK primary: -0.034; Redox H2O2 prof: -2

What do the screens show for `Cc1c(N2C(=O)CS/C2=N\N=C\c2ccccc2O)c(=O)n(-c2ccccc2)n1C`?
Autophagy HCS: inactive; Cl transport mod: 0.14; Dynein transport: -0.29; Redox H2O2 prof: 2

Results for CC1CCN(S(=O)(=O)N2CCC(C(=O)NCc3cccs3)CC2)CC1 ?
Autophagy HCS: active; Dynein transport: 0.67; ROMK primary: -0.96; Redox H2O2 prof: 0

Results for CC1CCN(Cc2ccc(NC(=O)C3CCN(c4nnc(-n5cccc5)s4)CC3)cc2)CC1 ?
Autophagy HCS: active; Cl transport mod: -0.56; Dynein transport: -0.39; Redox H2O2 prof: 0

What do the screens show for `CNC(=S)N1CCN(c2ccc(Cl)c(Cl)c2)CC1`?
Autophagy HCS: inactive; Cl transport mod: -0.68; Dynein transport: -0.17; ROMK primary: -0.055; Redox H2O2 prof: -2

Results for O=C(CCNS(=O)(=O)c1cccc2nsnc12)NCc1ccccc1Cl ?
Autophagy HCS: inactive; Cl transport mod: 0.069; Dynein transport: 1.6; ROMK primary: 0.1; Redox H2O2 prof: -1

What do the screens show for `COc1ccc(-n2c(C)cc(-c3csc(NC(=O)c4ccc(S(=O)(=O)N(C)C)cc4)n3)c2C)cc1`?
Autophagy HCS: inactive; Cl transport mod: -0.33; Dynein transport: -1; ROMK primary: 0.097; Redox H2O2 prof: 0

How did CC(C)(C)c1ccc(C(=O)NC(=S)Nc2nc3c(s2)CCCC3)cc1 do in these assays?
Autophagy HCS: inactive; Cl transport mod: 12*; Dynein transport: 2; ROMK primary: 0.95; Redox H2O2 prof: 0

Results for CS(=O)(=O)N1CCN(C(=O)COc2ccc3ccccc3c2)CC1 ?
Cl transport mod: 1.5; Dynein transport: 1.2; ROMK primary: -0.46

Results for C=CCn1c(Oc2cc(C)ccc2C)nc2c1c(=O)n(C)c(=O)n2C ?
Autophagy HCS: active; Dynein transport: 0.74; ROMK primary: -1; Redox H2O2 prof: 2
